According to ChEMBL document CHEMBL1152248, “The 'Ethereal' nature of TLR4 agonism and antagonism in the AGP class of lipid A mimetics” (Bioorg Med Chem Lett, 2008):
Calls of active or inactive are those of the source. The rule behind the calls is not given here.

Assays:
Influenza A virus [1] = experiment: Protection against Influenza A/HK/68 virus infected BALB/c mouse assessed as survival at 0.5 mg/kg, intranasal administered 2 days prior to influenza challenge measured after 21 days; assay type: functional; details: inhaled or nasal
Summary of the method: (§1)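 Female/male unspecified BALB/c mice, 8 per group, given compound intranasally in 0.2% aqueous triethanolamine vehicle 2 days before intranasal influenza challenge. Vehicle-only group as control. Read-out is percent survival, recorded over 21 days after viral challenge.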

Toll-like receptor 4 [2] = target: T1, Toll-like receptor 4 (Homo sapiens, UniProt O00206); experiment: Antagonist activity at TLR4 in human PBMC assessed as inhibition of LPS-stimulated TNFalpha production pre-incubated for 30 mins before LPS challenge measured after 18 hrs by ELISA; assay type: functional
T1 sequence (O00206 whole entry): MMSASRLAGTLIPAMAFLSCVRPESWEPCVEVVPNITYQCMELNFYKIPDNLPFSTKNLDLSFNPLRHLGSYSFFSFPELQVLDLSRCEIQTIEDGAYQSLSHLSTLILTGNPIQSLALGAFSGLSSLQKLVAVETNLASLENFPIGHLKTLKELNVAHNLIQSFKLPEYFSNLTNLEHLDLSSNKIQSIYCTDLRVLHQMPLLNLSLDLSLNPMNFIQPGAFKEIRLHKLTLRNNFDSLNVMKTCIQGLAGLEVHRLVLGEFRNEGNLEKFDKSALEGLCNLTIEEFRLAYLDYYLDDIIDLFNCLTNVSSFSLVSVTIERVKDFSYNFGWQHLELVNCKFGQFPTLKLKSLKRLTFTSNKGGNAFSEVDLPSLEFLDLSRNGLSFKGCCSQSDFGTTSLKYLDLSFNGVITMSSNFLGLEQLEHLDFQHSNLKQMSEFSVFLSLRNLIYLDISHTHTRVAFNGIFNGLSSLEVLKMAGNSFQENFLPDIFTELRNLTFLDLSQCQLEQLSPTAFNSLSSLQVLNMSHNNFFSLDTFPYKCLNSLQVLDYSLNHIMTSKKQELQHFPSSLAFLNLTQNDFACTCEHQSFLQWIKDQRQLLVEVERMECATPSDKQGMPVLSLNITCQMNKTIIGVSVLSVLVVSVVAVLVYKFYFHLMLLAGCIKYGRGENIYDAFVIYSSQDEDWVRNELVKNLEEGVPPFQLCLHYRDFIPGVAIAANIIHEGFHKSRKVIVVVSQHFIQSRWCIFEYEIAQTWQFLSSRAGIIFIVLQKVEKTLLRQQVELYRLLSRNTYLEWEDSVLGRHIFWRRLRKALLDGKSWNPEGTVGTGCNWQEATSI
Summary of the method: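 Adherence-isolated human monocytes were preincubated with compound for 30 min, then stimulated with 100 ng/mL E. coli LPS. Supernatant TNF-α was measured by ELISA after 18 h. IC50 was fitted with a four-parameter logistic dose–response model.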

Influenza A virus [3] = experiment: Protection against Influenza A/HK/68 virus infected BALB/c mouse assessed as survival at 5 mg/kg, intranasal administered 2 days prior to influenza challenge measured after 21 days; assay type: functional; details: inhaled or nasal; summary of the method: as §1
Toll-like receptor 4 [4] = target: T1, Toll-like receptor 4; experiment: Agonist activity at TLR4 in human PBMC assessed as induction of TNFalpha production after 18 hrs by sandwich ELISA; assay type: functional
Summary of the method: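 Human monocytes were isolated by 2 h adherence to tissue-culture plates. They were exposed to compound over a 0–10,000 range in 0.2% aq triethanolamine (TEOA) for 18 h. TNF-α in supernatants was measured by sandwich ELISA. Data are three replicate samples from one of three donors. ED50 was fitted with a four-parameter logistic dose–response model.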

Influenza A virus [5] = experiment: Protection against Influenza A/HK/68 virus infected BALB/c mouse assessed as survival at 0.05 mg/kg, intranasal administered 2 days prior to influenza challenge measured after 21 days; assay type: functional; details: inhaled or nasal; summary of the method: as §1
Listeria monocytogenes [6] = experiment: Protection against Listeria monocytogenes infected iv dosed BALB/c mouse assessed as reduction in splenic bacteria administered 2 days prior to bacterial challenge measured after 2 days; assay type: functional, organism-based
Summary of the method: (§2)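 BALB/c mice got AGP iv in 100 µL of 0.2% aq TEOA 2 days before iv challenge with 10^5 L. monocytogenes. Two days after challenge, splenic CFUs were counted by serial dilution of homogenates. Log10 relative protection is control-group log10 CFU/spleen minus test-group log10 CFU/spleen.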

Influenza A virus [7] = experiment: Protection against Influenza A/HK/68 virus infected BALB/c mouse assessed as survival at 0.005 mg/kg, intranasal administered 2 days prior to influenza challenge measured after 21 days; assay type: functional; details: inhaled or nasal; summary of the method: as §1
Listeria monocytogenes [8] = experiment: Inhibition of CRX-527-mediated protection against Listeria monocytogenes infected iv dosed BALB/c mouse administered 2 days prior to bacterial challenge measured after 2 days; assay type: organism-based; details: in vivo, 48 h; summary of the method: as §2
Mus musculus = experiment: Inhibition of LPS-induced serum TNFalpha production in iv dosed BALB/c mouse after 1.5 hrs by ELISA; assay type: functional, organism-based
Summary of the method: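 BALB/c mice (n = 3) were given 5 ng LPS iv, either alone or together with 0.2% TEOA vehicle or test compound. Serum was collected 1.5 h post-injection and TNF-α was measured by ELISA.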

| Structure (SMILES) | survival at 0.5 mg/kg (Influenza A virus [1]) | Activity (Toll-like receptor 4 [2]) | survival at 5 mg/kg (Influenza A virus [3]) | ED50 (Toll-like receptor 4 [4]) | survival at 0.05 mg/kg (Influenza A virus [5]) | Activity (Listeria monocytogenes [6]) | survival at 0.005 mg/kg (Influenza A virus [7]) | IC50 (Toll-like receptor 4 [2]) | Activity (Listeria monocytogenes [8]) | Activity (Toll-like receptor 4 [4]) | Activity (Mus musculus) |
| --- | --- | --- | --- | --- | --- | --- | --- | --- | --- | --- | --- |
| CCCCCCCCCCC[C@H](CC(=O)N[C@H]1[C@H](OC[C@H](NC(=O)C[C@@H](CCCCCCCCCCC)OCCCCCCCCCC)C(=O)O)O[C@H](CO)[C@@H](OP(=O)(O)O)[C@@H]1OC(=O)C[C@@H](CCCCCCCCCCC)OCCCCCCCCCC)OCCCCCCCCCC | 80% | inactive | 100% | 0.17 nM | 60% | Active | 20% |  |  |  |  |
| CCCCCCCCCCC[C@H](CC(=O)N[C@H]1[C@H](OC[C@H](NC(=O)C[C@@H](CCCCCCCCCCC)OC(=O)CCCCCCCCC)C(=O)O)O[C@H](CO)[C@@H](OP(=O)(O)O)[C@@H]1OC(=O)C[C@@H](CCCCCCCCCCC)OC(=O)CCCCCCCCC)OC(=O)CCCCCCCCC | 70% | inactive | 100% | 0.39 nM | 70% | Active | 30% |  |  |  |  |
| CCCCCCCCCCC[C@H](CC(=O)N[C@H]1[C@H](OC[C@H](NC(=O)C[C@@H](CCCCCCCCCCC)OCCCCCC)C(=O)O)O[C@H](CO)[C@@H](OP(=O)(O)O)[C@@H]1OC(=O)C[C@@H](CCCCCCCCCCC)OCCCCCC)OCCCCCC |  |  |  |  |  |  |  | 5.3 nM | Not Active | inactive | inactive |
| CCCCCCCCCCC[C@H](CC(=O)N[C@H]1[C@H](OC[C@H](NC(=O)C[C@@H](CCCCCCCCCCC)OC(=O)CCCCC)C(=O)O)O[C@H](CO)[C@@H](OP(=O)(O)O)[C@@H]1OC(=O)C[C@@H](CCCCCCCCCCC)OC(=O)CCCCC)OC(=O)CCCCC |  |  |  |  |  |  |  | 2.4 nM | Dose-dependent effect | inactive | Active |
